Measured values reported in ChEMBL document CHEMBL4028911, “Discovery of a Small-Molecule Bromodomain-Containing Protein 4 (BRD4) Inhibitor That Induces AMP-Activated Protein Kinase-Modulated Autophagy-Associated Cell Death in Breast Cancer” (J Med Chem, 2017).
Active and inactive are the calls of the source. The calls are words filed in the database; no cut-off is given here.

Key:
MDA-MB-231 = assay: Induction of autophagy in human MDA-MB-231 cells assessed as downregulation of p62/SQSTM1 expression at 3 uM measured up to 36 hrs by Western blot analysis; type: functional, cell-based
How it was run: (§1)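 MCF-7 (1.5 µM) or MDA-MB-231 (3 µM) cells treated for indicated times. Adherent and floating cells lysed in RIPA with 1 mM PMSF, 4°C for 1 h. Equal protein run on 10-15% SDS-PAGE, transferred to PVDF, blocked with milk or BSA, probed with primary then HRP secondary antibodies, ECL detection; β-actin as loading control.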

MCF7 [1] = assay: Antitumor activity against human MCF7 cells xenografted in ig dosed nude BALB/c mouse assessed as tumor growth inhibition administered once a day for 24 days measured every 3 days relative to control; type: functional, organism-based
How it was run: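 Female BALB/c nude mice, 6-8 weeks, 20-22 g, injected subcutaneously with 5×10^6 MCF-7 or MDA-MB-231 cells. At 100 mm³ tumor volume (V = L×W²/2), split into four groups: 25, 50 or 100 mg/kg intragastric once daily for 24 or 27 days, or vehicle. Tumor volume and body weight measured every 3 days; tumors excised and weighed at end. MCF-7 n=7, MDA-MB-231 n=6 per group.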

[2] = target: T1, Bromodomain-containing protein 4 (Homo sapiens, UniProt O60885); assay: Inhibition of BRD4 in human MDA-MB-231 cells assessed as reduction in ULK1 protein expression at 3 uM up to 36 hrs by Western blot analysis; type: cell-based
How it was run: (§2)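 MCF-7 (1.5 μM) or MDA-MB-231 (3 μM) cells treated for indicated times. Adherent and floating cells lysed in RIPA with 1 mM PMSF. Equal protein run on 10-15% SDS-PAGE, blotted to PVDF, blocked in milk or BSA, HRP/ECL detection. β-actin loading control.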

[3] = target: T1, Bromodomain-containing protein 4; assay: Inhibition of BRD4 interaction with p53 in human MCF7 cells at 1.5 uM by co-immunoprecipitation assay; type: cell-based
How it was run: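 Cells lysed in RIPA buffer (40 mM Tris-HCl pH 7.5, 150 mM NaCl, 0.5% NP-40, 5% glycerol, 10 mM NaF, protease inhibitors). Lysates incubated overnight at 4 °C with BRD4 or p53 antibody plus protein A/G beads, washed 3 times, resolved on 10% SDS-PAGE and blotted for AMPKα or p53.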

[4] = target: T1, Bromodomain-containing protein 4; assay: Inhibition of BRD4 in human MDA-MB-231 cells assessed as downregulation of mTOR phosphorylation at ser244 at 3 uM measured up to 36 hrs by Western blot analysis; type: cell-based; how it was run: as §2
MCF7 [5] = assay: Induction of autophagy in human MCF7 cells assessed as reduction in cell viability at 1.5 uM administered at 1 hr post […] addition by MTT assay; type: functional, cell-based
How it was run: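 MCF-7 cells pretreated with 3-MA (1 mM) for 1 h, then given 1.5 µM. Viability read by MTT: 4 h incubation with MTT, formazan dissolved in DMSO, absorbance at 570 nm.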

MCF7 [6] = assay: Induction of autophagy in human MCF7 cells assessed as assessed as cytoplasmic vacuolization; type: functional, cell-based
MCF-7 = assay: Downregulation of HMGB1 expression in human MCF-7 cells at 1.5 uM measured up to 24 hrs by Western blot analysis
[7] = target: Bromodomain-containing protein 2 (Homo sapiens, UniProt P25440); assay: Inhibition of recombinant human N-terminal GST-tagged BRD2 bromodomain-1 (65 to 187 residues) expressed in Escherichia coli expression system after 120 mins by TR-FRET assay
How it was run: (§3)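 TR-FRET bromodomain binding. Recombinant BRD domain, BET ligand and test agent in 20 μl assay buffer with 1% DMSO final. Incubated 120 min at room temperature. Blank lacks BET ligand.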

MCF7 [8] = assay: Effect on AKT expression in human MCF7 cells at 1.5 uM measured up to 36 hrs by Western blot analysis; type: ADME, cell-based; conditions: mcf7, 36 h; how it was run: as §1
[9] = target: T1, Bromodomain-containing protein 4; assay: Inhibition of BRD4 in human MCF7 cells assessed as induction of AMPKalpha phosphorylation at thr172 at 1.5 uM in presence of ATG5 siRNA by Western blot analysis; type: cell-based
How it was run: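 Cells given 50 nM ATG5 or negative-control siRNA (Lipofectamine RNAiMAX) and used 48 h later, then exposed to 1.5 μM (MCF-7) or 3 μM (MDA-MB-231). p-AMPKα analysed by western blot with β-actin loading control.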

[10] = target: T1, Bromodomain-containing protein 4; assay: Inhibition of BRD4 in human MDA-MB-231 cells assessed as downregulation of AKT phosphorylation at ser473 at 3 uM measured up to 36 hrs by Western blot analysis; type: cell-based; how it was run: as §2
[11] = target: Bromodomain-containing protein 3 (Homo sapiens, UniProt Q15059); assay: Inhibition of recombinant human N-terminal GST-tagged BRD3 bromodomain-2 (306 to 417 residues) expressed in Escherichia coli expression system after 120 mins by TR-FRET assay; how it was run: as §3
Bromodomain-containing protein 3, sequence (Q15059 whole entry, the tested form may be a part): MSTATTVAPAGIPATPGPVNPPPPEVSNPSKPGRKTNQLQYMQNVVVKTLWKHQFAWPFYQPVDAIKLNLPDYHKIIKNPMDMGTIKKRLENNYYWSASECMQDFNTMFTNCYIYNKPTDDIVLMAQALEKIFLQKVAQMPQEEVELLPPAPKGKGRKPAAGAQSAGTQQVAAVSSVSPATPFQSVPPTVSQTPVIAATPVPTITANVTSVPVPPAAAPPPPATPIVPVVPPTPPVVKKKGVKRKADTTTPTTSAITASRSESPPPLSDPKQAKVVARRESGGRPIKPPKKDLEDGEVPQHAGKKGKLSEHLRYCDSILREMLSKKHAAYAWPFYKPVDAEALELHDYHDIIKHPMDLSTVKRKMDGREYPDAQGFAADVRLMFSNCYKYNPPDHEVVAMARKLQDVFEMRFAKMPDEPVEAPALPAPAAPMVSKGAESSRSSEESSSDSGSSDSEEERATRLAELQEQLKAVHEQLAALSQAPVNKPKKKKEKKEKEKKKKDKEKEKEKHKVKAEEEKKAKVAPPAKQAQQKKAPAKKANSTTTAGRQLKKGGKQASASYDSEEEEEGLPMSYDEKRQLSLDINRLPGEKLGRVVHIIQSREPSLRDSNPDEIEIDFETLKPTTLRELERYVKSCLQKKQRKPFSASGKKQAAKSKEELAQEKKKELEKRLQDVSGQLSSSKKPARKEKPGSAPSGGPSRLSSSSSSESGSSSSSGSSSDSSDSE

Bromodomain-containing protein 2, sequence (P25440 whole entry, the tested form may be a part): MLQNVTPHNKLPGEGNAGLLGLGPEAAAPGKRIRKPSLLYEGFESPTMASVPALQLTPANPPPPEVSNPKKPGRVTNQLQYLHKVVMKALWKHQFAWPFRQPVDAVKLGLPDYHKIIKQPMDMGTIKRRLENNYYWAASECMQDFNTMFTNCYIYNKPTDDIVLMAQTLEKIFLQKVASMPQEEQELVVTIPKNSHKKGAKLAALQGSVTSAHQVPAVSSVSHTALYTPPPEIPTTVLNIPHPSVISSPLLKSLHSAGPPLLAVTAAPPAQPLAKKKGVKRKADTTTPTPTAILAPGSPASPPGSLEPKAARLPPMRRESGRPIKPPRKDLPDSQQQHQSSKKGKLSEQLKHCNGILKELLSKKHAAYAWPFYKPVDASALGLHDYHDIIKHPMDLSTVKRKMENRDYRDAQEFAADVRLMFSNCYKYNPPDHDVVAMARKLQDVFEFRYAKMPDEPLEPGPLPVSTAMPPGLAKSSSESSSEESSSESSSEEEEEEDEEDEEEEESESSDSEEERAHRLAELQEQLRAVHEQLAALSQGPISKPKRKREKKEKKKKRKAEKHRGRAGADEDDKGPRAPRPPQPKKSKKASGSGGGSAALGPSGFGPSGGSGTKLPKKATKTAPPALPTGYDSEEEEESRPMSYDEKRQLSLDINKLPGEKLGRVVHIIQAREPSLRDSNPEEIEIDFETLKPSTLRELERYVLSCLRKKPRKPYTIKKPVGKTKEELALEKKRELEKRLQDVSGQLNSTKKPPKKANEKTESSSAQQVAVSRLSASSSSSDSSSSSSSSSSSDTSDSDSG

inhibition [2]: Active
inhibition [3]: Active
inhibition [4]: Active
IC50 [7]: 24.6 µM
inhibition [9]: Active
inhibition [10]: Active
IC50 [11]: > 100 µM
SMILES: Cc1cc(-c2nc3sc4c(c3c(=O)[nH]2)CCN(C)C4)cc(C)c1O
Activity (MDA-MB-231): Active
TGI (MCF7 [1]): Dose-dependent effect
Activity (MCF7 [5]): inactive
Activity (MCF7 [6]): Active
Activity (MCF-7): Active
Activity (MCF7 [8]): Non-Toxic
